Consider 2 compounds from article PMC6844228 (International Journal of Nanomedicine, 2019).

A word on the IC50: it is the concentration at which inhibition is half-maximal. Lower therefore signals higher potency.

Data set [1] concerns human breast adenocarcinoma MCF-7 cells. The experiment in a line: Cell Counting Kit-8 cytotoxicity assay, MCF-7. The format is cell-based. The note with it: MCF7, 48 h. The essentials: (§1)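 Cells were seeded at 5×10^3 per well in DMEM with 10% FBS, 100 μg/mL streptomycin and 100 IU/mL penicillin, then held 24 h at 37°C under 5% CO2. Medium was replaced with test compound at CA4-equivalent concentrations of 0.0025, 0.025, 0.25, 2.5, 25, 125 and 250 μM for 48 h. Then 10% CCK-8 was added for 1.5 h at 37°C and A450 read. Viability was calculated against control and blank wells, and IC50 derived.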
(Formazan colour is commonly taken as a measure of viable cells.)

For data set [2], the system named is mouse sarcoma S180 cells. The experiment in a line: Cell Counting Kit-8 cytotoxicity assay, S180. The format is cell-based. The note with it: S-180, 48 h. A digest of the protocol: as §1
Data set [3] has as its system human hepatocellular liver carcinoma HepG2 cells. The experiment in a line: Cell Counting Kit-8 cytotoxicity assay, HepG2. The conditions noted are these: HepG2, 48 h. It is filed as cell-based. A digest of the protocol:
as §1

A short description of data set [4]: In vivo biodistribution in S180 tumor-bearing mice. The conditions noted are these: iv, drug-equivalent doses of 28 mg/kg CA4P, heart, kidney, liver, spleen, lung.
Data set [5] can be described thus: In vivo pharmacokinetics after tail vein injection. The note with it: 2 h following injection, SD rats. The essentials: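 Male rats (180–200 g) were fasted 12 h, then dosed into the tail vein at drug-equivalent 28 mg/kg of phosphate prodrug. Orbital-vein blood was taken at 2, 5, 10, 15, 20, 30 and 45 min and at 1, 1.5, 2, 4, 6 and 10 h, into heparinized vials. Plasma was separated (4,000 rpm, 10 min), stored at −20°C, and prodrug and released parent drug were quantified by HPLC. n=6, mean ± SD.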

Molecules are shown by their SMILES.

`COc1ccc(/C=C\c2cc(OC)c(OC)c(OC)c2)cc1O` [CA4, combretastatin A4]: the IC50 in data set [1] is 4 ± 2 nM; in data set [2], less than 1 nM; in data set [3] it was 64 ± 6 nM.

As for `COc1ccc(/C=C\c2cc(OC)c(OC)c(OC)c2)cc1OP(=O)(O)O` [CA4P, combretastatin A4 phosphate], the IC50 in data set [1] was 50 ± 8 nM; in data set [2] it was less than 1 nM; in data set [3] it was 179 ± 53 nM. Besides, the “Tissue detection of prodrug” value in data set [4] is “could be detected in the heart, liver, spleen, lung, kidney, and tumor”. Moreover, the “Detection of prodrug in plasma” value in data set [5] is listed as “could not be detected”.
